Tested on: MS2 coat protein
Experiment: apparent Kd, MS2 coat protein; higher = weaker binding; RNA-MaP array; FMN 200 µM where present
Procedure, shortened: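 SNAP-549-labelled MS2 coat protein, doubled from 0.7 or 1.5 nM to 3 µM, was titrated over designs transcribed by stalled E. coli RNA polymerase on Illumina sequencing-chip clusters. Titrations were run without and then with constant ligand in 100 mM Tris-HCl pH 7.5, 80 mM KCl, 4 mM MgCl2, BSA, DTT, yeast tRNA and Tween-20. The apparent Kd is the median of filtered per-cluster fits to green signal normalised to red-channel RNA signal and control-cluster median Fmax.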

[1] = designed as: ON switch for flavin mononucleotide, no ligand
[2] = ligand present: flavin mononucleotide, designed as: ON switch for flavin mononucleotide
[3] = designed as: OFF switch for flavin mononucleotide, no ligand
[4] = ligand present: flavin mononucleotide, designed as: OFF switch for flavin mononucleotide

Row | Sequence | apparent Kd [1] [nM] | apparent Kd [2] [nM] | apparent Kd [3] [nM] | apparent Kd [4] [nM]
1 | AUGGAUAUCACAGGAUAUGAUAUGGAUACCAUAUCAGAAGGGUGAUCCAUCCUCUGUAAAUACAUGAGGAUCACCCAUGUGUCC | 15.6 | 15.6 | – | –
2 | UUUAGUUGCGCGCAGGAUAUGUAUUAAUAUACAUGAGGAUCACCCAUGUGAGACCAAAUAGGUCUACAGAAGGGCGAAUCGCGAC | 446 | 47.6 | – | –
3 | AUACUCGUUGUGAGGAUAUCGUUUUCUUUACGGAUCGAGAAGGCACAUGAGGAUCACCCAUGUUUGACGUGAAU | – | – | 33.7 | 162
4 | AACAAGAGGAUCACCCAUGUAACAUGAGGAUCACCCAUGUUUAAGGAUAUGUACAUGAUACAUGUACAGAAGGUGGAUUGGACU | – | – | 26.2 | 27.2
5 | AUAUCCGAAGCAGGAUAUCGACGAGGUGUCGAGGUAGAGCGUAUUCACAUGAGGAUCACCCAUGUCGAGAAGGGCUACAGGAUA | – | – | 56.5 | 15.9
6 | GUAGAGUAAGGAUAUGGAGAAUAGGAUAGAAUGGUUAGAAUCUAGAAGGUACAUGAGGAUCACCCAUGUAAUGU | – | – | 21.7 | 20.8
7 | GAGUACUGAGGAUAUACAUGAGGAUCACCCAUGUGUUCCAGCUAGGAAACUAGCAAAAGUAGAAGGCAGUACUG | – | – | 19.5 | 156
8 | AAUAAACUCACAGGAUAUAGCAUAGGUCGCGUGAACUUACAGGCGACGAUGCUAGAAGGGUGACCACAUGAGGAUCACCCAUGU | 892 | 172 | – | –
9 | GGAUAGGACAGAGGAUAUACGUGCUAGUGAUACUAGCAAAAUUUCCUCACAUGAGGAUCACCCAUGUAGAAGGCUGUCCUAUCG | – | – | 15.5 | 453
10 | GUACUGAAGCUUUGCUUUAGUCGUACAUGAGGAUCACCCAUGUAGGAUAUGGUAGGCUUUGCCUACUAGAAGGAUAGAGUGAUC | – | – | 89.2 | 33.9
11 | AACCUAUUACAGAAGGCCAGCUACAUGAGGAUCACCCAUGUCGAGUCAUGGAGGAUAUGUAGUAAUUUACACGCGGGUGAGUAC | 51.6 | 6.25 | – | –
12 | AAGUUUUUACAAGGAUAUCAUUUGUUUCUAAAUUCAACAUGAGGAUCACCCAUGUAACAAUGGAGUGAGAAGGUGUGUUGGCAA | 101 | 84.6 | – | –
13 | UAAAAUCAUGUAGGAUAUGCGUGGCGAAGCUAUGCAGAAGGACAUGAGGAUCACCCAUGUCUUAGCUAGCGUACUAGCUUAAAG | – | – | 12.9 | 49.7
14 | AGUCGGAGCAGAGGAUAUACAUGAGGAUCACCCAUGUAAUAAAGUGAAGCCUGGAAACAGGUAAUGUAGAAGGCUGCUCCGACA | – | – | 11 | 84.7
15 | CAUUUGUGAGGAUAUCAGGUGUGCUAGCGUACUGGUACAUCUGAGAAGGCACAUGAGGAUCACCCAUGUUCCUC | – | – | 50 | 312
16 | GUUUAGUGAGGAUAUGUGGCUUCGAUCGUGCGCGUUCGGCUACAGAAGGCACAUGAGGAUCACCCAUGUUCCUC | – | – | 445 | 704
17 | CUGAUUUGCUAGAAGGGUGACAUGAGGAUCACCCAUGUGCGGGCAGACCUAUCUUCAUGCCCGCCACAGGAUAUAGCAAUUCGC | 38.3 | 48.2 | – | –
18 | ACAUGAGGAUCACCCAUGUGAUGAUCUCCCAUGUCAUAUUUCAGAAGGCUCGCGUGUUUGAUGAGAGAGGAUAUGGAAUAUGCG | – | – | 208 | 152
19 | AUUUCGUUAUCAGGAUAUGGACAGGCCUGUCCGUAUUGAGACAGUAACAUGAGGAUCACCCAUGUCCAGAAGGGAUCGAAGUAU | – | – | 57 | 46.7
20 | GUAGCAUUAUAAGGAUAUUCAUACCGGAAACGGACAUGAGGAUCACCCAUGUGGCGAAAGCCUUGGGAGAAGGUAUUGUGCUAC | 402 | 24.6 | – | –
21 | UUGUGGGAGCAGGAUAUCUUAUUUUUUUUUUGUGGAGAAGGGCUGACAUGAGGAUCACCCAUGUGGUCCUAGAU | – | – | 28.2 | 27.9
22 | GGUCCAUCAUGAGGAUAUGGCACCUUAUUGGUGCCAGAAGGCGUGUCUAUAGACAUGAGGAUCACCCAUGUAAUAAAUUGGACC | 614 | 49.6 | – | –
23 | UGACUCGGAGGAUAUACAUGAGGAUCACCCAUGUUUACUUGCCGCCGAGUAACCUGGUGUAGAAGGUCGAGUGU | – | – | 17.2 | 13.7
24 | GGUGCUAUGUAGAAGGCAGAUCUGAUUCAGAUCUGAGGAUAUACAUGAGGAUCACCCAUGUUAAGCACCAGCACGAGAGUGCAA | – | – | 6.49 | 11.2
25 | CGUCUAUGCUAGAAGGCAUGAAACAUGAGGAUCACCCAUGUCAAAGACAUGAGGAUAUAGCAUAGACGAAAAGUGCGAAAGCAC | 4.43 | 3.26 | – | –
26 | UUAUUUUUACAGAAGGUUUAAUAAUAUAUAUGAGAAGGAUAUGUAACAUGAGGAUCACCCAUGUUUCAUCUAUAUGAGGAUCAU | – | – | 6.69 | 6.32
27 | CGUGCAAGUGUAGGAUAUGGUUAUCUAUGUCUAGUUACUAGACAUAGAUAACCAGAAGGACAUGAGGAUCACCCAUGUAGCACG | – | – | 7.5 | 17.6
28 | GGAAGACAAAGUCUUCCAAUUCGAACAUGAGGAUCACCCAUGUAGGAUAUGCUACUCAAAGAGUAGCAGAAGGACAUGUGCUUU | – | – | 37.3 | 164

Row | Sequence | apparent Kd [1] [nM] | apparent Kd [2] [nM] | apparent Kd [3] [nM] | apparent Kd [4] [nM]
29 | AUCAGCUCGUCAGGAUAUACAUCACUGCUUCGGCAGUGUGGUAAGGUCACAUGAGGAUCACCCAUGUAGAAGGGACGAGCUGAU | – | – | 8.48 | 106
30 | GCCAGGGAUUCAGGAUAUAUUAGCCGAGGCCGCGUAGAAGGGAAAUCCUGACAUGAGGAUCACCCAUGUCGACCCGCCUUCCUC | 28.5 | 29.2 | – | –
31 | AGAAACUACGAGAAGGACAUGUGGUCCUUCAGUUACAUGAGGAUCACCCAUGUAGGAUAUCGUAGUUUCAGGAUCGUGAGAUCC | – | – | 42 | 12.5
32 | CGAUAUUAUAGAGGAUAUGUUUAACAUGAGGAUCACCCAUGUGAGGUGGAAUUAAUGUAUAACUUACAGAAGGCUAUACAAUCG | – | – | 417 | 500
33 | GCGCGCGCAGGAUAUACAAUGGGCCCGGGAAACCGGGCCCUACAUGAGGAUCACCCAUGUAGAAGGGUGUGUGU | – | – | 606 | 468
34 | GAGUGGAAGGCCGCUACAUGAGGAUCACCCAUGUGCUAAGCACAGGAUAUCGCGCUAGCCCGGCGCGAGAAGGGUGACGGCCUU | 577 | 276 | – | –
35 | GGAAAACAUGAGGAUCACCCAUGUAAGGAUAUGCAAAAGGAUAUAGAAGGAAAAAAAAGCAGAAGGUACAAAGG | – | – | 39.9 | 74.8
36 | AUCUUGUAAGGAUAUCUGACAAGUGACGAAAGUCACAGUUCAGAGAAGGUACAUGAGGAUCACCCAUGUAGAAC | – | – | 17.6 | 20.3
37 | AUUGUGUUAGGAUAUGCUUAUGGUGGAUAGUCCAGUAUGAUGUAGAAGGGACAUGAGGAUCACCCAUGUGCUGA | – | – | 46.9 | 48.5
38 | ACGUACUGAGGAUAUACGAACAUGUCAAAAGACGUGAAGGGACAUGAGGAUCACCCAUGUAGAAGGCAGUACGA | – | – | 42.2 | 194
39 | AGAUAGGACAGAGGAUAUACGUGCUAGAGAUACUAGCAAAAUUUCCUCACAUGAGGAUCACCCAUGUAGAAGGCUGUCCUAUCG | – | – | 15.6 | 436
40 | UAUUUAAGAGGAUAUACAUGAGGAUCACCCAUGUGUGUCUAUACGCGUGAUUUUUCAUGUAGAAGGCUUGGGUA | – | – | 160 | 60.5
41 | GGUACUCAAAGAGUACCAAUACGAACAUGAGGAUCACCCAUGUAGGAUAUGCUACUCAAAGAGUAGCAGAAGGAUAUGAUCCAU | – | – | 77.2 | 105
42 | CAUUAUUAUCGAGGAUAUCGUAUUGAGAUACUAUGAGAAGGCGGGAUAAACAUGAGGAUCACCCAUGUGAGCCGGAUGCUUGUG | – | – | 17.1 | 14.8
43 | GCAAUAGCAUGAGGAUAUGCUGGAGUUUAGACAGCAGAAGGCAUGUCAUAAGACAUGAGGAUCACCCAUGUAGUUACAAUGGCA | 26.9 | 11.3 | – | –
44 | CACGCAUGUGGAGGAUAUGCAGUUAACAUAAGCGCAGAAGGCCACAUGAGGAUCACCCAUGUCCAGCAUUAGCUGAUGUUGAUC | – | – | 385 | 195
45 | CACGGCGUAUCAGGAUAUGUGGGUGUCUGGACAUGAGGAUCACCCAUGUAAACAGUAUUAGCCGUGCAGAAGGGAUCCGCUGUA | 39 | 65.2 | – | –
46 | UGGUACUAGGGAGGAUAUGGGAAGAUACAUGAGGAUCACCCAUGUUUAAGAAUGCCGAGAGGCAAAUAGAAGGCCCUAGUACCU | 658 | 85.4 | – | –
47 | AAACAGGCAGGAUAUACAUGAGGAUCACCCAUGUGCAUAAACUGGCUGCGUCCGAAUCGUAGAAGGGCCUGCAU | – | – | 502 | 126
48 | GAGCUAUGAGGAUAUGCAUAGAUACGGAUUCGUGUAGUACUACAUGAGGAUCACCCAUGUAGAAGGCGUGGCUG | – | – | 18.5 | 20.5
49 | CAUUAUUAUCGAGGAUAUCCUAUUGAAAUUCUGGGAGAAGGCGGACUCAACAUGAGGAUCACCCAUGUGAGACGGGUGCUAGGG | – | – | 26.8 | 25.2
50 | AGUCUGCGAGGAUAUACAUGAGGAUCACCCAUGUGCGAAGAACUAGUGAGGUCGAUUGGUAGAAGGCGCGGACA | – | – | 297 | 30.3
51 | CCGCCAAUCGAGAAGGGCCCAUGUGCUACGUCGGCAGGAUAUCGACAUGAGGAUCACCCAUGUUGGCGAUCCUUUUUGGCGAAC | – | – | 149 | 108
52 | AUCAGCUCGACAGGAUAUACAUCACUGCUUCGGCAGUGUAUCUUAAUAACAUGAGGAUCACCCAUGUAGAAGGGUCGAGCUGAU | – | – | 17.8 | 31.6
53 | UCCUCACAUGAGGAUCACCCAUGUUAGGAUAUCUCGGUGCCCUGCAGGCAGUGGCACCAGAGAAGGAACGUGCA | – | – | 21.2 | 22.1
54 | UUAAUUAAUUAGAAGGCAUGUCAUAAGACAUGAGGAUCACCCAUGUAGUUAAGGCGAAAGCCGCAUGAGGAUAUAUAAAUAUAU | 552 | 319 | – | –
55 | UAUUUACAUGAGGAUCACCCAUGUUAGGAUAUGUUUCUAUCGUCGAAAGAUGAUAUUUGCAGAAGGGACUUUAU | – | – | 27.6 | 25.1
